Data reported in ChEMBL document CHEMBL1765024, “Fluorescent cyclin-dependent kinase inhibitors block the proliferation of human breast cancer cells” (Bioorg Med Chem, 2011).
Calls of active or inactive are those of the source. No cut-off for these calls is given here.

How the values were obtained:
[1] = species: Homo sapiens; assay: Binding affinity to human breast cancer tissue at 10 uM after 1 hr by two-photon confocal microscopic analysis; type: functional
In short: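 Breast cancer tissue sections were dewaxed and rehydrated, then given epitope retrieval for 20 min at 100 °C. They were blocked with goat serum, exposed to 10 µM compound or dansyl ethylenediamine control for 1 h at room temperature, washed and mounted. Dansyl fluorescence was imaged.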

[2] = target: CDK3/cyclin E (Homo sapiens) (UniProt P24864+O96020+Q00526); assay: Inhibition of human CDK3/cyclin E at 0.1 uM after 40 mins relative to control; type: protein-complex assay
In short: (§1)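 Radiometric screen at 100 nM compound against purified human CDK/cyclin (5–10 mU). Incubation 40 min at room temperature, stopped with phosphoric acid. Read by filtermat scintillation. Activity expressed as % of control, N = 2.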

[3] = tested on: MCF7; assay: Induction of apoptosis in human MCF7 cells assessed as necrotic cells at 10 uM after 24 hrs using annexinV-propidium iodide staining by flow cytometry (reference value: 12.09%); type: functional
[4] = target: Cyclin-dependent kinase 1/cyclin B1 (Homo sapiens) (UniProt P06493+P14635); conditions: at 0.1 µM
[5] = tested on: MCF7; assay: Antiproliferative activity against human MCF7 cells expressing estrogen receptor after 72 hrs by WST-1 assay; type: functional, cell-based; conditions: MCF7, 72 h
In short: (§2)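 MCF-7 and its P-glycoprotein-overexpressing MDR subline CL 10.3 were grown in DMEM with 10% heat-inactivated FBS. Compounds in DMSO were serially diluted in medium and given to cells for 72 h. Read-out was WST-1 reduction (450 nm, 630 nm reference). IC50 interpolated from log concentration versus fraction surviving; mean (SEM) of triplicates. Ratio is CL 10.3 IC50 over MCF-7 IC50.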

[6] = target: CDK9/cyclin T1 (Homo sapiens) (UniProt O60563+P50750); assay: Inhibition of at human CDK9/cyclin T1 at 0.1 uM after 40 mins relative to control; type: protein-complex assay; in short: as §1
[7] = tested on: MDA-MB-231; assay: Antiproliferative activity against estrogen receptor-deficient human MDA-MB-231 cells after 48 hrs by WST-1 assay; type: functional, cell-based; conditions: MDA-MB-231, 48 h
In short: (§3)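 Cells seeded at 3000/well in DMEM with 10% FBS and left 24 h. Compounds in DMSO were serially diluted in medium (1–100 µM) and added in triplicate. WST-1 was read 48 h after addition: 2–3 h incubation, absorbance at 450 nm with 630 nm reference. IC50 interpolated from log concentration versus fraction surviving; mean (SEM) of triplicate experiments.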

[8] = tested on: MDA-MB-231; assay: Cell cycle arrest in human MDA-MB-231 cells assessed as accumulation at G2/M phase treated at 5 uM for 24 hrs measured after drug washout following 48 hrs growth recovery using propidium iodide staining by flow cytometry; type: functional, cell-based
In short: (§4)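 Exponentially growing cells exposed 24 h, then held a further 48 h in compound-free medium. Cells trypsinized, pelleted, PBS-washed, permeabilized in 70% ethanol, stained 30 min in the dark at room temperature with PI plus RNase, and analysed by flow cytometry. Phase percentages given after subtracting untreated control. Mean of triplicate experiments.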

[9] = tested on: MCF7; assay: Induction of apoptosis in human MCF7 cells assessed as decrease in cell number at 10 uM after 48 hrs using propidium iodide staining by confocal microscopic analysis; type: functional, cell-based
[10] = tested on: MDA-MB-231; assay: Cell cycle arrest in human MDA-MB-231 cells assessed as accumulation at G2/M phase at 5 to 10 uM after 24 hrs using propidium iodide staining by flow cytometry; type: functional, cell-based
In short: (§5)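 Asynchronous cells were treated with 5 or 10 µM compound or DMSO for 24 h (also 16 and 40 h). They were trypsinized, washed in PBS and fixed/permeabilized in 70% ethanol. Staining was with RNase and propidium iodide for 30 min in the dark at room temperature, followed by flow cytometry. Phase percentages are given minus DMSO control; mean of triplicates.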

[11] = tested on: MDA-MB-231; assay: Induction of apoptosis in human MDA-MB-231 cells assessed as reduction of cdc2 phosphorylation at T161 catalytic site at 10 uM by Western blot analysis; type: functional, cell-based; conditions: TDE = time-dependent effect
In short: (§6)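 MDA-MB-231 cells were treated with 10 µM compound for 1, 3, 6, 12 and 24 h and lysed. Equal protein was resolved by 10% SDS–PAGE and immunoblotted for phospho-cdc2 (T161, Y15), cdc2 and cyclin B, with actin as loading standard and ECL detection.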

[12] = tested on: MCF7; assay: Cell cycle arrest in human MCF7 cells assessed as accumulation at G2/M phase at 5 to 10 uM after 16 to 40 hrs using propidium iodide staining by flow cytometry; type: functional, cell-based; in short: as §5
[13] = tested on: MCF7; assay: Induction of apoptosis in human MCF7 cells assessed as aberrant gross morphological changes at 10 uM after 48 hrs using propidium iodide staining by confocal microscopic analysis; type: functional, cell-based
[14] = tested on: MCF7; assay: Cell cycle arrest in human MCF7 cells assessed as accumulation at G2/M phase at 5 to 10 uM after 24 hrs using propidium iodide staining by flow cytometry; type: functional, cell-based; in short: as §5
[15] = Antiproliferative activity against human CL 10.3 cells expressing p-glycoprotein after 72 hrs by WST-1 assay; type: functional, cell-based; in short: as §2
[16] = tested on: MDA-MB-231; assay: Cell cycle arrest in human MDA-MB-231 cells assessed as accumulation at G2/M phase treated at 10 uM for 24 hrs measured after drug washout following 48 hrs growth recovery using propidium iodide staining by flow cytometry; type: functional, cell-based; in short: as §4
[17] = target: Cyclin-dependent kinase 7/ cyclin H (Homo sapiens) (UniProt P51946+P50613); assay: Inhibition of human CDK7/cyclinH/MAT1 at 0.1 uM after 40 mins relative to control; type: protein-complex assay; in short: as §1
[18] = tested on: MDA-MB-231; assay: Induction of apoptosis in human MDA-MB-231 cells assessed as decrease in caspase 7 protein level at 10 uM after 48 hrs by Western blotting; type: functional, cell-based
[19] = tested on: MCF7; assay: Drug uptake in human MCF7 cell cytoplasm at 10 uM after 1 hr using propidium iodide staining by two-photon confocal microscopy; type: ADME, cell-based; conditions: mcf7, 1 h
In short: (§7)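 Cells (5 × 10^5) were treated with 10 µM compound for 1 h, PBS-washed and fixed in 4% formaldehyde. Nuclei were stained with propidium iodide for 5 min before mounting. Imaging used two-photon confocal microscopy, 63× oil, excitation 720 nm, emission 480–520 nm, with DIC for morphology.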

[20] = tested on: MDA-MB-231; assay: Cell cycle arrest in human MDA-MB-231 cells assessed as accumulation at sup G1 phase at 5 to 10 uM after 24 hrs using propidium iodide staining by flow cytometry; type: functional, cell-based; in short: as §5
[21] = tested on: MCF7; assay: Induction of apoptosis in human MCF7 cells assessed as late apoptotic cells at 10 uM after 24 hrs using annexinV-propidium iodide staining by flow cytometry (reference value: 13.35%); type: functional
[22] = tested on: MDA-MB-231; assay: Induction of apoptosis in human MDA-MB-231 cells assessed as aberrant gross morphological changes at 10 uM after 48 hrs using propidium iodide staining by confocal microscopic analysis; type: functional, cell-based
[23] = tested on: MDA-MB-231; assay: Induction of apoptosis in human MDA-MB-231 cells assessed as reduction of cdc2 phosphorylation at Y15 regulatory site at 10 uM by Western blot analysis; type: functional, cell-based; conditions: TDE = time-dependent effect; in short: as §6
[24] = tested on: MDA-MB-231; assay: Drug uptake in human MDA-MB-231 cell cytoplasm at 10 uM after 1 hr using propidium iodide staining by two-photon confocal microscopy; type: ADME, cell-based; conditions: mda-mb-231, 1 h; in short: as §7
[25] = tested on: MCF7; assay: Antiproliferative activity against human MCF7 cells expressing estrogen receptor after 48 hrs by WST-1 assay; type: functional, cell-based; conditions: MCF7, 48 h; in short: as §3
[26] = tested on: MDA-MB-231; assay: Induction of apoptosis in human MDA-MB-231 cells assessed as decrease in cell number at 10 uM after 48 hrs using propidium iodide staining by confocal microscopic analysis; type: functional, cell-based

CDK3/cyclin E (Homo sapiens), sequence (O96020 whole entry, looked up): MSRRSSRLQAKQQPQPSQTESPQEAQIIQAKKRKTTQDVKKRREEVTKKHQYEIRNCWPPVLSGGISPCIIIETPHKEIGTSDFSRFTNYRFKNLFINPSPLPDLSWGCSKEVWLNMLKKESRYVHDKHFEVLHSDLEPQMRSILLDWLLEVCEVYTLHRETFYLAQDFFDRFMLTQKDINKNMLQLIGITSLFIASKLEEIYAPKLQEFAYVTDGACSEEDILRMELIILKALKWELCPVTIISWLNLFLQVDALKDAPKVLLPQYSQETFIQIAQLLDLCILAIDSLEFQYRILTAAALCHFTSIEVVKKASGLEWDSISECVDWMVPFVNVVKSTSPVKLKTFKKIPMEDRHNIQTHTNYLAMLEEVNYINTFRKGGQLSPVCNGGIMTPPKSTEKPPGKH
CDK3/cyclin E (Homo sapiens), sequence (P24864 whole entry, looked up): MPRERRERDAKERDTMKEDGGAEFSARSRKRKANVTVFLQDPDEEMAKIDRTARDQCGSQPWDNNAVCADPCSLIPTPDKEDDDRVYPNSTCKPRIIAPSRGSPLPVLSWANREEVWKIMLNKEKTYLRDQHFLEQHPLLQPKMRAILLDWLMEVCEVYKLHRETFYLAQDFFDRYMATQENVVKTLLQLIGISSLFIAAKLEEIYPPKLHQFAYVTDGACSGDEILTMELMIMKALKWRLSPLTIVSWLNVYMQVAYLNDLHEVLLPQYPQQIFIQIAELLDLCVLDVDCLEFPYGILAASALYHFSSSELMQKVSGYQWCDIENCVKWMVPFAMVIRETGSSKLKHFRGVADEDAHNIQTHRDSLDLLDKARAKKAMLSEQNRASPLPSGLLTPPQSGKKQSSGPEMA
CDK3/cyclin E (Homo sapiens), sequence (Q00526 whole entry, looked up): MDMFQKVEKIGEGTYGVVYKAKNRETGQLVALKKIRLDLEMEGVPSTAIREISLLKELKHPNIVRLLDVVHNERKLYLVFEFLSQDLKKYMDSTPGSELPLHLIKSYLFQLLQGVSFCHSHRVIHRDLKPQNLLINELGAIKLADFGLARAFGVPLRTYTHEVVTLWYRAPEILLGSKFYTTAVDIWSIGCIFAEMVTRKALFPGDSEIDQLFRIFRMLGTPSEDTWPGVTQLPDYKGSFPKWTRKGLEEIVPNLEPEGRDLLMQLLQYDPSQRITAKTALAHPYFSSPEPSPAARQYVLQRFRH
Cyclin-dependent kinase 1/cyclin B1 (Homo sapiens), sequence (P06493 whole entry, looked up): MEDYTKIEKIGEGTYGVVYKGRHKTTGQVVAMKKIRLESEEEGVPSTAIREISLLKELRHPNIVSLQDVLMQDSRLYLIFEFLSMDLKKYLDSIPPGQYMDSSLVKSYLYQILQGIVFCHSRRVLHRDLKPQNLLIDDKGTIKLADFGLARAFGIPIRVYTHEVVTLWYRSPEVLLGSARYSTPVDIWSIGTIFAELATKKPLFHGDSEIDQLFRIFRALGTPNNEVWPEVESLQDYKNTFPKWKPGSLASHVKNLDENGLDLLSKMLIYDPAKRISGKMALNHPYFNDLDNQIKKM
Cyclin-dependent kinase 1/cyclin B1 (Homo sapiens), sequence (P14635 whole entry, looked up): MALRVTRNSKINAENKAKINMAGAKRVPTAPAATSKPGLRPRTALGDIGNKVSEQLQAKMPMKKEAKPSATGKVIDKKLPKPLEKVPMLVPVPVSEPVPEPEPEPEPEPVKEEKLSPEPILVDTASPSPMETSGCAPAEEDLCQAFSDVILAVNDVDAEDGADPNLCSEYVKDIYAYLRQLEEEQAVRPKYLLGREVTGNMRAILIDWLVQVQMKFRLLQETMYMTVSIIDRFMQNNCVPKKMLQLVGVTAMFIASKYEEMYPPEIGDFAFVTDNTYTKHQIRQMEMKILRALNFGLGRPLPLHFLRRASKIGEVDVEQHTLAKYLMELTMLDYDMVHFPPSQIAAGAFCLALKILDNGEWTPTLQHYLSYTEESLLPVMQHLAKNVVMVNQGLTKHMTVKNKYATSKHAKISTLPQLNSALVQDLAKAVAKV

Activity [1]: Active
inhibition [2]: 65%
inhibition [4]: 35%
IC50 [5]: 4.5 µM
inhibition [6]: 67%
IC50 [7]: 4.06 µM
inhibition [17]: 69%
Activity [19]: Active
Activity [24]: Active
IC50 [25]: 10 µM
Compound: CC(C)[C@H](CO)Nc1nc(Nc2ccc(C(=O)NCCNS(=O)(=O)c3cccc4c(N(C)C)cccc34)c(Cl)c2)c2ncn(C(C)C)c2n1
Activity [3]: 17.15%
Activity [8]: Active
Activity [9]: Active
Activity [10]: Active
inhibition [11]: tde
Activity [12]: Active
Activity [13]: Active
Activity [14]: Active
IC50 [15]: 44.1 µM
Activity [16]: Active
Activity [18]: Active
Activity [20]: Active
Activity [21]: 23.47%
Activity [22]: Active
inhibition [23]: tde
Activity [26]: Active
